Converted amounts (≈) assume the structure as drawn. Like-named read-outs stand apart in the source and are kept apart here. One block for each compound: values may come before it.
Tests used:
[1] = Bidirectional flux of EFdA in Caco-2 cell monolayers; assay type: in vitro ADME; settings: human, Caco-2, pH 7.4
How it was run: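 Caco-2 cells seeded at 2.0 × 10^5 per polycarbonate insert (1.12 cm2, 0.4 μm) and differentiated 21 days. Monolayers were washed and pre-incubated 20 min at 37°C in HBSS, then TEER was read. Donor (apical or basolateral) held 25, 100 or 400 μM compound in HBSS/25 mM HEPES pH 7.4; 2 h at 37°C with shaking, sampled 0–120 min. HPLC-UV at 260 nm. Papp = (dQ/dt)/(A×C0); efflux ratio = Papp(b-a)/Papp(a-b); n = 3.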

ABCB1 transporter (PGP1) = ABCB1 transporter (PGP1) (Homo sapiens, UniProt P08183); assay type: cell-based; settings: PGP1 overexpressing MDCKII cells, even at 200 μM
[2] = assay type: in vitro ADME, Canine; settings: dog, MDCK
How it was run: (§1)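 MDCKII cells seeded at 2.0 × 10^5 per polycarbonate insert (1.12 cm2, 0.4 μm) and grown 7 days; monolayers used only if TEER > 200 Ωcm2. Flux run in both directions per the Caco-2 protocol: HBSS/25 mM HEPES pH 7.4, 37°C, 2 h, serial sampling. Optional pretreatment: 5 μM EDTA in Ca/Mg-free HBSS, both sides, 5 min at 37°C, then washed. Compound by HPLC-UV, lucifer yellow by fluorescence (485/535 nm); n = 3.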

MDCKII monolayers = assay type: in vitro ADME, Canine; settings: MDCKII monolayers; for Efflux ratio after EDTA treatment compared to non-EDTA treatment groups: all test groups; for Papp (a–b) / Papp (b-a): without EDTA treatment
How it was run: as §1

[3] = ref Zhang et al., 2013, cited from earlier work
[4] = ref Zhang et al., 2013; cited from earlier work
[5] = test system: human ectocervical tissues; settings: three separate human ectocervical tissues; ref Zhang et al., 2013; cited from earlier work
Caco-2 monolayers = settings: pH from 5.5 to 7.4, ref Zhang et al., 2013; cited from earlier work
MDCKII cells [6] = test: Calcein-AM uptake assay in MDCKII cells; assay type: cell-based, Canine; settings: MDCKII cells without PGP1 expression, calcein-AM 1 μM
MDCKII cells [7] = test: In vitro cytotoxicity, MTT assay, MDCKII cells; assay type: cell-based, Canine; settings: 48 h, n = 8, mean ± SD
How it was run: (§2)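 Parental and PGP1-overexpressing MDCKII cells seeded at 5 × 10^3 per well, incubated 24 h at 37°C/5% CO2, then exposed 48 h to serial concentrations of DMSO-dissolved compound (DMSO ≤1% v/v). MTT (5 mg/ml solution) was added for 4 h at 37°C, formazan dissolved in DMSO, absorbance read at 595 nm; IC50 derived; mean ± SD.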

[8] = test system: PGP1 overexpressing MDCKII cells; test: In vitro cytotoxicity, MTT assay, PGP1 overexpressing MDCKII cells; assay type: cell-based, Canine; settings: 48 h, n = 8, mean ± SD
How it was run: as §2

Sequence of ABCB1 transporter (PGP1) (P08183 whole entry): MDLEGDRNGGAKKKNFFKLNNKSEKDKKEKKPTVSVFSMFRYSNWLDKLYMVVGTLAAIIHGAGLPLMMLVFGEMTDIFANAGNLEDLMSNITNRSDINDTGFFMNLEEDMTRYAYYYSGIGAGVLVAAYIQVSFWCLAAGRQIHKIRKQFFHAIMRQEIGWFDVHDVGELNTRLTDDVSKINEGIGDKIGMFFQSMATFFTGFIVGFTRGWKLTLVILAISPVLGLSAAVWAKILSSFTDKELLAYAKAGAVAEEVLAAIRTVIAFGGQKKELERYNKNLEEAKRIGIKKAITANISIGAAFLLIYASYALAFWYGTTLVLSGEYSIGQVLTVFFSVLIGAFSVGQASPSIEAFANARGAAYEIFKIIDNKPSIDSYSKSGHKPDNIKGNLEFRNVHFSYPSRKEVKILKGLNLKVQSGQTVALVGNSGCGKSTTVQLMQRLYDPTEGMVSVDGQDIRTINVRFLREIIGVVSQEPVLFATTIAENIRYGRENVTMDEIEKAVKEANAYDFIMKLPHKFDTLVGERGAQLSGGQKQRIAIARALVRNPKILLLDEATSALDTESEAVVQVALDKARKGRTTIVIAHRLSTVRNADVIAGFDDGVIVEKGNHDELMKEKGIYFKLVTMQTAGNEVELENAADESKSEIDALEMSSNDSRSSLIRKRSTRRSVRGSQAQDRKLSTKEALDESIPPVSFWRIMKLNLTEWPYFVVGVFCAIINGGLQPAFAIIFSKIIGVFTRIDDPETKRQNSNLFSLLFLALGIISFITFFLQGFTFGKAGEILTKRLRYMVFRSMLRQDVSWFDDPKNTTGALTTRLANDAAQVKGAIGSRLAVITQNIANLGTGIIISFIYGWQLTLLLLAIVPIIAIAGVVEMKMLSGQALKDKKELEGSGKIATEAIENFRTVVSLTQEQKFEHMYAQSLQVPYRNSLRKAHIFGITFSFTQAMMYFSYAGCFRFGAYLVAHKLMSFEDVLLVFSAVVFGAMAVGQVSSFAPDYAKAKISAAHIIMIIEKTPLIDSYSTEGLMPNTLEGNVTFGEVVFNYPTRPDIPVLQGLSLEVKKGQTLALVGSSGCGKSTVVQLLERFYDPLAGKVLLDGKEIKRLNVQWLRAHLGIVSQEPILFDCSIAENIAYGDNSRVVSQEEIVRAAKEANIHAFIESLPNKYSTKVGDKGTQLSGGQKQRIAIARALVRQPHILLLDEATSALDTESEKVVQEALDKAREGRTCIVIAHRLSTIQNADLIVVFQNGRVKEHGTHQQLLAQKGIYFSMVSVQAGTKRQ

efflux ratio at 2 h [1]: > 2
efflux ratio at 2 h, 100 μM [1]: 5.7
efflux ratio at 2 h, 400 μM [1]: 2.5
PGP1 inhibitory effect (ABCB1 transporter (PGP1)): lack of observed PGP1 inhibitory effect
Papp A→B [2]: < 1 ×10⁻⁶ cm/s
efflux ratio [2]: ~1
Efflux ratio after EDTA treatment compared to non-EDTA treatment groups (MDCKII monolayers): higher
Compound: C#C[C@]1(CO)O[C@@H](n2cnc3c(N)nc(F)nc32)C[C@@H]1O [EFdA, 4′-ethynyl-2-fluoro-2′-deoxyadenosine]
Change in solubility ([3]; pH from 6 to 9): no obvious change
Solubility in water [3]: 1 mg/mL (≈ 3.41 mM)
Log Po/w [4]: −1.2
Papp [5]: < 1e-06 cm/s
pH dependence of transport (Caco-2 monolayers): independent of pH

Compound: C=C[C@H]1C[N@@]2CC[C@H]1C[C@@H]2[C@@H](O)c1ccnc2ccc(OC)cc12 [Quinidine]
PGP1 inhibitory response (calcein fluorescence) (MDCKII cells [6]): no obvious PGP1 inhibitory response

Compound: Ivermectin
IC50 (MDCKII cells [7]): 20 ± 2.91 µM
IC50 [8]: 12.2 ± 0.87 µM
PGP1 inhibitory response (calcein fluorescence) (MDCKII cells [6]): no obvious PGP1 inhibitory response

Efflux ratio after EDTA treatment compared to non-EDTA treatment groups (MDCKII monolayers): higher
Papp (a–b) (MDCKII monolayers; 25 μM): 3.76 ± 0.12 × 10^−7cm/s
Papp (b-a) (MDCKII monolayers; 25 μM): 4.14 ± 0.40 × 10^−7cm/s
Papp (a–b) (MDCKII monolayers; 100 μM): 1.70 ± 0.06 × 10^−7cm/s
Papp (b-a) (MDCKII monolayers; 100 μM): 2.05 ± 0.12 × 10^−7cm/s
Papp (a–b) (MDCKII monolayers; 400 μM): 1.77 ± 0.31 × 10^−7cm/s
Papp (b-a) (MDCKII monolayers; 400 μM): 2.07 ± 0.46 × 10^−7cm/s
Compound: Lucifer yellow [LY]

— PMC4074512 (European journal of pharmacology, 2014)
